Among the data in ChEMBL document CHEMBL1148973, “Bioactive friedolanostanes and 11(10-->8)-abeolanostanes from the bark of Garcinia speciosa” (2004) are GI50 and Activity values, retold here.

Common to all, as to format: functional
One experiment concerns SF-268. Put plainly: Cytotoxicity against human SF268 cells after 48 hrs by SRB assay. The conditions noted are these: SF-268, 48 h. The method, boiled down:
(§1)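 SRB growth-inhibition assay following the NCI screen protocol. Cells were kept adherent in RPMI-1640 with 5% heat-inactivated FBS and 2 mM glutamine at 37 °C under 5% CO2. Plating density was 1.5 × 10^5 cells/mL for MCF-7 and SF-268 and 7.5 × 10^4 cells/mL for NCI-H-460. Cells attached overnight, then received five concentrations (top 100 µM) for 48 h. Cells were fixed in situ, stained with SRB and the bound dye solubilised. GI50 was taken from dose-response curves. Doxorubicin served as positive control.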
(In general: In SRB staining, fixed cells bind dye roughly in proportion to their protein.)

Experiment [1] concerns MCF7. The experiment is described as follows: Cytotoxicity against human MCF7 cells after 48 hrs by SRB assay. The conditions noted are these: MCF7, 48 h. Summed up: as §1
The next experiment relates to NCI-H460. Put plainly: Cytotoxicity against human NCI-H460 cells after 48 hrs by SRB assay. The conditions noted are these: NCI-H460, 48 h. The method, boiled down: as §1
In experiment [2] the test system is MCF7. The experiment is described as follows: Induction of apoptosis in human MCF7 cells assessed as fragmentation of genomic DNA at 0.043 uM after 48 hrs by TUNEL assay.
Experiment [3] concerns MCF7. The experiment is described as follows: Induction of apoptosis in human MCF7 cells assessed as fragmentation of genomic DNA at 15.5 uM after 48 hrs by TUNEL assay. The method, boiled down:
(§2)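 MCF-7 cells were seeded at 1.5 × 10^5 cells/mL, grown 24 h at 37°, then exposed continuously for 48 h. Adherent and floating cells were harvested by trypsinisation, cytospun onto slides and fixed in 4% paraformaldehyde for 1 h at room temperature. DNA fragmentation was detected by fluorescein TUNEL with DAPI counterstain under fluorescence microscopy. Apoptotic percentage came from ≥400 cells over ≥5 random fields. Controls were untreated cells and 40 nM doxorubicin.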

The subject of experiment [4] is MCF7. The experiment is described as follows: Induction of apoptosis in human MCF7 cells assessed as fragmentation of genomic DNA at 19.4 uM after 48 hrs by TUNEL assay. The method, boiled down:
as §2

In experiment [5] the test system is MCF7. Put plainly: Induction of apoptosis in human MCF7 cells assessed as fragmentation of genomic DNA at 15.3 uM after 48 hrs by TUNEL assay. The method, boiled down:
as §2

Experiment [6] concerns MCF7. The experiment is described as follows: Induction of apoptosis in human MCF7 cells assessed as fragmentation of genomic DNA at 26 uM after 48 hrs by TUNEL assay. The method, boiled down:
as §2

Experiment [7] relates to MCF7. Put plainly: Induction of apoptosis in human MCF7 cells assessed as fragmentation of genomic DNA at 19.2 uM after 48 hrs by TUNEL assay. Summed up: as §2
In experiment [8] the test system is MCF7. Put plainly: Induction of apoptosis in human MCF7 cells assessed as fragmentation of genomic DNA at 22.3 uM after 48 hrs by TUNEL assay. Summed up:
as §2

As for `COc1cccc2c1C(=O)c1c(O)c3c(c(O)c1C2=O)C[C@@](O)(C(=O)CO)C[C@@H]3O[C@H]1C[C@H](N)[C@H](O)[C@H](C)O1` [DOXORUBICIN], the GI50 (as a rule, the concentration giving 50% growth inhibition) came out at 0.093 µM in the experiment with SF-268, 0.043 µM with MCF7 [1] and 0.094 µM in the experiment with NCI-H460. In addition, in the experiment with MCF7 [2], the Activity is 26.02%.

On to `CC(=O)O[C@H]1CC[C@]2(C)C3=CC[C@]4(C)C([C@H](C)CC(=O)C[C@H](C)C(=O)O)=CC[C@@]4(C)[C@@H]3CC[C@H]2C1(C)C`, for which the 50% growth inhibitory concentration (GI50) with SF-268 is 30.6 µM; with MCF7 [1], 15.5 µM; in the experiment with NCI-H460 it was 22.1 µM. Further, the Activity in the experiment on MCF7 [3] is 5.33%.

Turning to `C/C(=C\CC[C@@H](C)[C@@]1(C)C[C@H]2O[C@]23[C@]1(C)CCC(=O)[C@@]31CC[C@H]2C(C)(C)[C@@H](O)CC[C@@]21C)C(=O)O`, the results for the 50% growth inhibitory concentration (GI50) in the experiment on SF-268, in the experiment on MCF7 [1] and in the experiment with NCI-H460 were 86.4 µM, 63.8 µM and 68.6 µM, respectively.

As to `C[C@H](CC(=O)C[C@H](C)C(=O)O)C1=CC[C@@]2(C)[C@@H]3CC[C@H]4C(C)(C)[C@H](O)CC[C@]4(C)C3=CC[C@]12C`, the GI50 in the experiment with SF-268 came out at 34.8 µM; in the experiment on MCF7 [1], 19.4 µM; in the experiment with NCI-H460, 36.9 µM. For the same compound, the Activity in the experiment with MCF7 [4] is given as 2.34%.

Take `COC(=O)[C@@H](C)CC(=O)C[C@@H](C)C1=CC[C@@]2(C)[C@@H]3CC[C@H]4C(C)(C)[C@@H](O)CC[C@]4(C)C3=CC[C@]12C`: the GI50 in the experiment with SF-268, in the experiment with MCF7 [1] and in the experiment on NCI-H460 was over 100 µM in each case.

Turning to `COC(=O)/C(C)=C/[C@H]1C[C@@H](C)[C@]2(C)[C@@H](C=C3C4=C(CC[C@]32C)[C@@]2(C)CC[C@@H](OC(C)=O)C(C)(C)[C@@H]2CC4)O1`, the Activity in the experiment with MCF7 [5] is recorded as 23.54%. Further, the GI50 with SF-268 is 28.6 µM; with MCF7 [1], 15.3 µM; in the experiment on NCI-H460, 34.4 µM.

As for `COC(=O)/C(C)=C/[C@H](O)C[C@@H](C)[C@]1(C)CC(=O)C2=C3CC[C@H]4C(C)(C)[C@H](O)CC[C@]4(C)[C@H]3CC[C@]21C`, the 50% growth inhibitory concentration (GI50) with SF-268 came out at 44.7 µM; in the experiment on MCF7 [1], 26 µM; in the experiment on NCI-H460, 42.7 µM. Also, in the experiment with MCF7 [6], the Activity was 26.36%.

Consider `C/C(=C\C=C/[C@@H](C)[C@@]1(C)C[C@H]2O[C@]23[C@]1(C)CCC(=O)[C@@]31CC[C@H]2C(C)(C)[C@@H](O)CC[C@@]21C)C(=O)O`, for which the GI50 with SF-268 is 95.7 µM; in the experiment with MCF7 [1], 69.6 µM; in the experiment with NCI-H460, 70.3 µM.

For the compound `COC(=O)/C(C)=C/[C@H]1C[C@@H](C)[C@]2(C)[C@@H](C=C3C4=C(CC[C@]32C)[C@@]2(C)CC[C@@H](O)C(C)(C)[C@@H]2CC4)O1`, in the experiment on MCF7 [7], the Activity is 2.97%. For the same compound, the results for the GI50 in the experiment on SF-268, with MCF7 [1] and in the experiment on NCI-H460 were 29.7 µM, 19.2 µM and 30.4 µM, respectively.

With `COC(=O)/C(C)=C/[C@H](O)C[C@@H](C)[C@]1(C)CC=C2C3=C(CC[C@]21C)[C@@]1(C)CC[C@@H](O)C(C)(C)[C@@H]1CC3` [GARCIHOMBRONANES C], in the experiment with MCF7 [8], the Activity amounted to 17.36%. Also, the concentration for 50% growth inhibition (GI50) in the experiment with SF-268 is 38.6 µM; in the experiment with MCF7 [1] it was 22.3 µM; in the experiment with NCI-H460, 37.9 µM.
